Data set [1] can be described thus: Cmax in anesthetized Sprague-Dawley rat at 5 mg/kg, iv. The format is ADME, organism-based. Details: dose 5 mg/kg, route intravenous. Conditions: in vivo. In a few lines: (§1)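 Bolus iv injection over 15 s into anesthetised rats, 3 per group. Citrated blood taken under anesthesia predose and at 2, 5, 15, 30 min and 1, 2, 3 h. Plasma obtained by centrifugation at 1700g, 20 C, 5 min, then stored at -80 C. Two acetonitrile precipitations before drug measurement. Parameters derived by noncompartmental analysis of concentration–time curve.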

Data set [2] can be described thus: Selectivity ratio of Ki for uPA to Ki for human recombinant factor 9a.
Data set [3] deals with Coagulation factor X (Homo sapiens, UniProt P00742). The data set is described as follows: Inhibition of factor 10a by amidolytic assay. In a few lines:
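[…] taken as the mean of at least three experiments. Variation between runs stated as under 10%.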

Data set [4] in a line: Protein binding in human plasma. The format is ADME, cell-free. Conditions: read-out: PPB (converted).
Data set [5] can be described thus: Clearance in anesthetized Sprague-Dawley rat at 5 mg/kg, iv. The class given is ADME, organism-based. Details: dose 5 mg/kg, route intravenous. Conditions: in vivo. In outline:
as §1

Data set [6] is described as follows: Selectivity ratio of Ki for factor 10a to Ki for human recombinant factor 9a.
The target in data set [7] is Coagulation factor IX (Homo sapiens, UniProt P00740). The data set is described as follows: Inhibition of human recombinant factor 9a by amidolytic assay.
Coagulation factor IX, sequence (P00740 47-191 limits assumed): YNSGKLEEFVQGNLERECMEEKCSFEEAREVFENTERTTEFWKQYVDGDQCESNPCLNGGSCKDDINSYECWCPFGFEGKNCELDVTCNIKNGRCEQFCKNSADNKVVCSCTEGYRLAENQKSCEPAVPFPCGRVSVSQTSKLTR
Coagulation factor IX, sequence (P00740 227-461 limits assumed): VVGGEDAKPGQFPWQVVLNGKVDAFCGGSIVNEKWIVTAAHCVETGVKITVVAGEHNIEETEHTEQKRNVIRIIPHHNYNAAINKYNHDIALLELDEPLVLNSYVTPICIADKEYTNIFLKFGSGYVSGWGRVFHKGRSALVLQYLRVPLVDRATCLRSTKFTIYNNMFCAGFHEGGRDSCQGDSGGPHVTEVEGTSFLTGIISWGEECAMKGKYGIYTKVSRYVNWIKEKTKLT
Data set [8] in a line: Metabolic stability in human liver assessed as turnover. The class given is ADME, tissue-based. The settings on record: read-out: Stability.
The target in data set [9] is Urokinase-type plasminogen activator (Homo sapiens, UniProt P00749).
The test system of data set [10] is Plasma. The data set is described as follows: Anticoagulant potency in human plasma assessed as concentration required to double the […]. The format is functional. In a few lines: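 Citrated plasma from healthy volunteers, centrifuged at 2000g for 10 min and held on ice. Plasma incubated 1 min at 37 C, aPTT reagent (FSL) added, then 3 min at 37 C. Clotting started with 0.025 M CaCl2. Clot formation read at 660 nm on an automated coagulation analyzer.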

Data set [11] has as its system Plasma. Put plainly: Anticoagulant potency in human plasma assessed as concentration required to double the prothrombin time. The format is functional. In a few lines:
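Citrated plasma from healthy volunteers, centrifuged at 2000g for 10 min and held on ice. Plasma incubated 3 min at 37 C before addition of thromboplastin PT reagent (Thromborel S). Clot formation followed at 660 nm in an automated coagulation analyzer.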

The test system of data set [12] is Plasma. The data set is described as follows: Anticoagulant potency in human plasma assessed as concentration required to double the thrombin time. The class given is functional. In a few lines:
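Plasma from citrated blood of healthy volunteers, centrifuged at 2000g for 10 min and kept on ice. Plasma incubated 2 min at 37 C, then thrombin reagent added. Clotting time monitored at 660 nm on an automated analyzer.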

Data set [13] is described as follows: Half life in anesthetized Sprague-Dawley rat at 5 mg/kg, iv. The format is ADME, organism-based. Details: dose 5 mg/kg, route intravenous. The settings on record: in vivo. In a few lines:
as §1

Data set [14] in a line: AUC (0 to infinity) in anesthetized Sprague-Dawley rat at 5 mg/kg, iv. The format is ADME, organism-based. Details: dose 5 mg/kg, route intravenous, time infinity. Conditions: plasma. In outline: as §1

This note sets out measurements from ChEMBL document CHEMBL1156932, “Structure based drug design: development of potent and selective factor IXa (FIXa) inhibitors” (J Med Chem, 2010).

Coagulation factor X, sequence (P00742 41-179 limits assumed): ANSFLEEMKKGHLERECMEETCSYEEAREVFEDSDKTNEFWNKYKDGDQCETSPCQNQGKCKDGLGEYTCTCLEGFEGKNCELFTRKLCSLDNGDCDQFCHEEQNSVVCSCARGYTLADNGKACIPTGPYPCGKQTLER
Coagulation factor X, sequence (P00742 235-488 limits assumed): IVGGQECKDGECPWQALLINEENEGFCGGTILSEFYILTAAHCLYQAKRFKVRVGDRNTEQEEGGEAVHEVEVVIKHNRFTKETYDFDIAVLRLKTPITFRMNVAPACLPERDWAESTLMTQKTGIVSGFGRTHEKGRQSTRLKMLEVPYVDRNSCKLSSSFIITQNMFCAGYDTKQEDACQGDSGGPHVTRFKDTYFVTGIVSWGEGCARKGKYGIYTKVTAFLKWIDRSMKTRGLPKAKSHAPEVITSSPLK

As for `Cc1cc(NC(=O)OCC(Oc2cccc3sc(C(=N)N)cc23)c2ccccc2)n(C)n1` (stereo not given), the maximum concentration (Cmax) in [1] came to 5.19 µM. For the same compound, the values for the Ratio Ki in [2] and in data set [6] were 17 and 205, respectively. Besides, the Ki in [3] worked out at 2050 nM; in data set [7], 10 nM; in data set [9], 169 nM. Also, in [4], the fraction unbound is 0.04. The clearance in data set [5] was 129 mL/min/kg. For the same compound, the metabolised in [8] was found to be 18%. Besides, the Activity in [10] was 12.8 µM; in data set [11] it was 57 µM; in data set [12], 60 µM. In [13], this compound had a half-life of 2.1 h. Moreover, the AUC(0-inf) in data set [14] was determined as 0.951 µM·h.
For `N=C(N)c1cc2c(OC(COC(=O)Nc3ccc(F)cc3)c3ccccc3)cccc2s1` (stereo not given), the Cmax in data set [1] stood at 10.5 µM. The Ratio Ki in data set [2] amounted to 98; in [6], 213. Moreover, the Ki in data set [3] was found to be 1700 nM; in data set [7], 8 nM; in [9], 780 nM. In addition, the clearance in data set [5] came out at 32.4 mL/min/kg. Moreover, in data set [8], the metabolised amounted to 11%. Moreover, the half-life in data set [13] is 5.5 h. The compound also displayed an AUC(0-inf) in data set [14] of 5.19 µM·h.
For the compound `Cc1n[nH]c(C)c1NC(=O)OCC(Oc1cccc2sc(C(=N)N)cc12)c1ccccc1` (stereo not given), the Ratio Ki in [2] came to 7; in data set [6], 360. Also, the values for the Ki in data set [3], in data set [7] and in data set [9] were 2840 nM, 8 nM and 58 nM, respectively. Also, the fraction unbound in data set [4] was 0.05. For the same compound, the figures for the Activity in [10], in data set [11] and in [12] were 11.7 µM, 63 µM and greater than 80 µM, respectively.
As to `N=C(N)c1cc2c(OC(COC(=O)Nc3ccc(F)cc3F)c3ccccc3)cccc2s1` (stereo not given), the Ratio Ki in [2] worked out at 82; in data set [6], 212. Moreover, the Ki in data set [3] amounted to 1480 nM; in data set [7], 7 nM; in [9], 575 nM.
With `Cc1ccccc1NC(=O)OCC(Oc1cccc2sc(C(=N)N)cc12)c1ccccc1` (stereo not given), the values for the Ratio Ki in data set [2] and in data set [6] were 36 and 148, respectively. The values for the Ki in data set [3], in [7] and in data set [9] were 1180 nM, 8 nM and 308 nM, respectively.
For `N=C(N)c1cc2c(OC(COC(=O)Nc3c(F)cccc3F)c3ccccc3)cccc2s1` (stereo not given), the Ratio Ki in data set [2] came to 34; in [6], 186. The Ki in data set [3] turned out to be 1300 nM; in data set [7], 7 nM; in data set [9], 249 nM.
For `CN(C)Cc1ccccc1NC(=O)OCC(Oc1cc(F)cc2sc(C(=N)N)cc12)c1ccccc1` (stereo not given), in that order: 117, 169, 1360 nM, 8.1 nM and 940 nM.
With `N=C(N)c1cc2c(OC(COC(=O)Nc3ccccc3)c3ccccc3)cc(F)cc2s1` (stereo not given), the Ratio Ki in [2] came out at 137; in data set [6], 102. Moreover, the Ki in [3] worked out at 1590 nM; in [7], 15.5 nM; in [9], 2110 nM.
In the case of `CNCc1c(NC(=O)OCC(Oc2cccc3sc(C(=N)N)cc23)c2ccccc2)c(C)nn1C` (stereo not given), the results for the Ratio Ki in data set [2] and in data set [6] were 31 and 475, respectively. In addition, the inhibitory constant (Ki) in [3] was determined as 2380 nM; in data set [7] it was 5 nM; in data set [9], 156 nM. The fraction unbound in [4] was 0.05. For the same compound, the Activity in [10] was found to be 7.7 µM; in [11], 42 µM; in [12], 56 µM.
For `Cc1nn(C)c(CNC(C)C)c1NC(=O)OCC(Oc1cccc2sc(C(=N)N)cc12)c1ccccc1` (stereo not given), the Ratio Ki was 50 in [2] and 542 in data set [6]. Also, the Ki in [3] stood at 1630 nM; in [7] it was 3 nM; in data set [9], 151 nM. The fraction unbound in data set [4] is 0.04. The Activity in data set [10] was 5.9 µM; in [11] it was 29 µM; in data set [12], 25 µM.
As to `CNCc1ccccc1NC(=O)OCC(Oc1cccc2sc(C(=N)N)cc12)c1ccccc1` (stereo not given), the results for the Ratio Ki in [2] and in data set [6] were 103 and 383, respectively. The Ki in [3] amounted to 1150 nM; in [7], 3 nM; in data set [9], 308 nM.
Take `CC(C)CNCc1ccccc1NC(=O)OCC(Oc1cccc2sc(C(=N)N)cc12)c1ccccc1` (stereo not given): the Ratio Ki in [2] was 367; in [6], 292. Further, the Ki in data set [3] amounted to 583 nM; in data set [7], 2 nM; in data set [9] it was 733 nM.
Take `N=C(N)c1cc2c(OC(COC(=O)Nc3ccccc3CN3CCNCC3)c3ccccc3)cccc2s1` (stereo not given): the results for the Ratio Ki in [2] and in [6] were 278 and 118, respectively. Further, the Ki in data set [3] was found to be 354 nM; in data set [7] it was 3 nM; in data set [9], 833 nM. Also, the fraction unbound in data set [4] was 0.05. For the same compound, the Activity in data set [10] was 5 µM; in data set [11], 17 µM; in data set [12], 20 µM.
As for `CN(C)CCOc1ccc(NC(=O)OCC(Oc2cccc3sc(C(=N)N)cc23)c2ccccc2)cc1` (stereo not given), the Ratio Ki in data set [2] stood at 50; in data set [6] it was 218. The Ki in [3] amounted to 872 nM; in data set [7], 4 nM; in data set [9], 201 nM.
In the same order, the values of `N=C(N)c1cc2c(OC(COC(=O)Nc3ccccc3F)c3ccccc3)cccc2s1` (stereo not given) are 62, 110, 550 nM, 5 nM and 331 nM.
With `COc1ccc(NC(=O)OC[C@H](Oc2cccc3sc(C(=N)N)cc23)c2ccccc2)cc1`, the Ratio Ki in data set [2] was 30; in [6] it was 200. The Ki in data set [3] came to 600 nM; in [7] it was 3 nM; in data set [9], 89 nM.
